Source: PubChem
GRK2 aptamer HTS: blocks RNA aptamer binding to human GRK2 | inhibition of aptamer binding, % at 10 µM | actives 0.59% (n = 330,000) | P25098 | bead flow cytometry, FAM-aptamer displacement from GRK2;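 active means inhibition of aptamer binding above 40%, roughly 3 SD of noise, on plates passing a quality check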;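 further: median bead fluorescence of bound FAM aptamer so fluorescent compounds give negative values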
Target sequence (P25098 whole entry, looked up): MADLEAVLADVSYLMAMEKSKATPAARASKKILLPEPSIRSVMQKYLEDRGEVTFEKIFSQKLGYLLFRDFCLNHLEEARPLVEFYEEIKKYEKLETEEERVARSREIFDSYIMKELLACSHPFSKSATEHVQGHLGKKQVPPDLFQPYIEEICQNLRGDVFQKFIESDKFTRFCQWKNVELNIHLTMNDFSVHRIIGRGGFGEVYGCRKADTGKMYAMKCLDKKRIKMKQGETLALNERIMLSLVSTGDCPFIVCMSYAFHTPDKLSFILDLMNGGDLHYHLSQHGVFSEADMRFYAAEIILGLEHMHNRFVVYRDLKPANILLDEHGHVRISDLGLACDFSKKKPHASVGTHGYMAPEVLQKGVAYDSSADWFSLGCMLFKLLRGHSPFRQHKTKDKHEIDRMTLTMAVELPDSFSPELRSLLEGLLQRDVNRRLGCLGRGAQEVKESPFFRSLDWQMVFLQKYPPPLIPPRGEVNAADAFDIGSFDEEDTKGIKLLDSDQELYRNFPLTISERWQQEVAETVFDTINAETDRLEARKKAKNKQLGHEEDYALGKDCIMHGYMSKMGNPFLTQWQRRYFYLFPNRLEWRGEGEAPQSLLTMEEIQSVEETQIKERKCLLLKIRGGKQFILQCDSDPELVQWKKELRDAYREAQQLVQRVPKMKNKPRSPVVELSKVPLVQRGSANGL
B2AR ag: human beta-2 adrenergic receptor agonism by FAP. Am2.2-beta2AR cells, FAP receptor internalization, flow cytometry. response, % (concentration not given with the values). actives 0.43% (n = 340,000). AID 504454;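 active means response above a set limit, near 3 SD of response in nonfluorescent compounds, cut at about 42% in these data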
NadD block: inhibitors of Staphylococcus aureus NadD; purified NadD enzyme, colorimetric absorbance read-out; inhibition, % at 20 µM; actives 0.78% (n = 360,000); in the data active means inhibition above about 26%
ABHD5 PLIN5 PPI: inhibitors of human ABHD5-perilipin-5 interaction. actives 0.78% (n = 360,000). Q00G26+Q8WTS1. Split G. princeps luciferase complementation, luminescence, 4 h. inhibition, % at 4 µM. AID 602281;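 active means inhibition above the mean inhibition across every tested compound plus 3 SD, cut at about 22% in these data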
SENP1 inh: SENP1 (human) catalytic domain inhibition | inhibition, % at 10 µM | Q9P0U3 | actives 0.21% (n = 360,000) | AID 624204 | recombinant SENP1 catalytic domain, CyPet-SUMO1-YPet FRET cleavage;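 active means inhibition at least 30% at 10 µM, raw YFP signal under a set limit, fluorescence ratio 0.5 to 1.5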
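Test system: hSENP1 catalytic domain, recombinant; Amount: 20 pM final SENP1 enzyme; Medium: Tris pH 8 buffer plus EDTA, NaCl, BME, BSA, NP40, catalase; Schedule: 50 min enzyme reaction, room temperature, light-protected; Technique: FRET fluorescence in CFP and YFP emission channels; Controls: no-enzyme wells low, DMSO-plus-enzyme wells high control.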
ABHD5 PLIN5 conf: ABHD5-PLIN5 interaction inhibition, confirmed; biochemical ABHD5-PLIN5 interaction, luminescence; AID 651612; shares compounds with ABHD5 PLIN5 PPI; actives 67% (n = 2,200); inhibition, % at 4 µM; in the data active means inhibition above about 23%
HNF4 counter: HNF4 split-luciferase signal hit, counter-screen. HNF4 dimerization, luminescence, biochemical. shares compounds with ABHD5 PLIN5 PPI. actives 77% (n = 2,200). inhibition, % at 4 µM;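 active means mean inhibition across replicate wells exceeding the computed hit threshold, cut at about 13% in these data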;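 further: light from luciferase halves that rejoin when HNF4 fusion proteins dimerize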
Hits are given with their value; 0 = inactive; - = not tested or not shown; ! = not confirmed by another sample. Sampled rows, rich in hits. Any-hit rate of the full collection: about 2.5%.

SMILES | GRK2 aptamer HTS | B2AR ag | NadD block | ABHD5 PLIN5 PPI | SENP1 inh | ABHD5 PLIN5 conf | HNF4 counter
Cc1ccc(/C=C2/NC(=O)N(Cc3ccccc3F)C2=O)o1 | 0 | 0 | 0 | 40.2 | 0 | 0 | 80.6
CC(=O)Nc1ccc(OCc2cn(CC(=O)c3ccc(O)cc3)nn2)cc1 | - | - | 32 | 68 | 0 | 83 | 53
COCCNC(=O)C1(C)CCN(C(=O)c2ccc3c(c2)C(C)(C)CCC3(C)C)C1 (stereo not drawn) | - | - | 0 | 0 | 0 | - | -
CC(C)C[C@H]1CNC(=S)N1C[C@H]1CCCN1C[C@H](Cc1ccc(O)cc1)N1C[C@H](Cc2ccc(O)cc2)N(CCc2ccccc2)C1=S | - | - | 0 | 23.3 | 0 | 0 | 0
COc1ccc(-c2cc(C(=O)N(C)Cc3cccc(OC)c3OC)c3ccccc3n2)cc1OC | 0 | 0 | 0 | 0 | 0 | - | -
Oc1ccc(/C=N/N(c2ccccc2)c2ccccc2)cc1O | 0 | 0 | 0 | 0 | 0 | - | -
COc1ccc2c(c1)/C(=C/c1cc(OC)c(OC)c(OC)c1)C(=O)N2 | - | 0 | 0 | 36.1 | 0 | 49.4 | 43.6
CC1(C(=O)Nc2cnc3ccccc3c2)CCN1Cc1ccc(-c2ccccc2)o1 (stereo not drawn) | - | - | 0 | 65 | 0 | 47 | 70
O=c1c(C(c2ccccc2)c2c(O)nc3n(c2=O)CCS3)c(O)nc2n1CCS2 | 0 | 0 | 0 | 24.9 | 0 | 55.6 | 58.9
COC(=O)c1ccc2nc(-c3cccc(Cl)c3)c(Cc3ccccc3OC)n2c1 | - | - | 0 | 0 | 0 | - | -
CCCCc1c(-c2ccc(OC)cc2)ncn1CCc1ccccc1OC | - | - | 0 | 0 | 0 | - | -
Cc1ccc2cccnc2c1NC(=S)NC(=O)c1ccccc1 | 0 | 0 | 0 | 35.5 | 0 | 0 | 31.6
COc1cc(N=c2ssnc2Cl)c(OC)cc1Cl | 0 | 0 | 0 | 41! | 0 | 74 | 106
CCCCN(C(=O)CSCC(=O)Nc1ccc(C)cc1)c1c(N)n(CC(C)C)c(=O)[nH]c1=O | 0 | 0 | 0 | 0 | 0 | - | -
CCOC(=O)c1c(-c2ccc(C)o2)csc1NC(=O)CN1CCCCC1 | 0 | 0 | 0 | 0 | 0 | - | -
O=C(O)c1ccccc1C(=O)Nc1ccccc1 | 0 | 0 | 0 | 0 | 0 | - | -
CCOC(=O)/C(=C\c1cccc(O)c1)c1nc2sc(C)c(C)c2c(=O)[nH]1 | 0 | 0 | 0 | 53 | 0 | 85 | 80
CC(CNC(=O)COc1ccc2c(c1)OCO2)c1ccccc1 (stereo not drawn) | 0 | 0 | 0 | 0 | 0 | - | -
O=C1ON=C(c2ccccc2)/C1=C/c1ccc(-c2ccccc2[N+](=O)[O-])o1 | 0 | 95.8 | 0 | 34.9 | 0 | 102.3 | 106.7
CCOC(=O)[C@]12CCCC=C1N(Cc1cccc3ccccc13)C(=O)[C@H](CC(=O)NCC1CCCCC1)C2 | - | - | 0 | 0 | 0 | - | -
CCCn1c2ccccc2c2cnn(CC(=O)NCCCN3CCCC(C)C3)c(=O)c21 (stereo not drawn) | 0 | 0 | 0 | 0 | 0 | - | -
Cc1cccc(N(CC(=O)NCC2CCCO2)C(=O)CCC(=O)Nc2nccs2)c1 (stereo not drawn) | 0 | 0 | 0 | 0 | 0 | - | -
O=C(c1ccccc1)n1c(=S)nc2ccccn21 | 0 | 0 | 0 | 0 | 0 | - | -
CCOC(=O)CS(=O)(=O)c1nc(-c2ccccc2)cc(C(F)(F)F)n1 | 0 | 109 | 0 | 67 | 0 | 76 | 107
CCN(CC(=O)NC1CCS(=O)(=O)C1)S(=O)(=O)c1c(C)c(C)cc(C)c1C (stereo not drawn) | 0 | 0 | 0 | 0 | 0 | - | -
SMILES | GRK2 aptamer HTS | B2AR ag | NadD block | ABHD5 PLIN5 PPI | SENP1 inh | ABHD5 PLIN5 conf | HNF4 counter
Cc1cc2nc(-c3cccc(Cl)c3)c(Cc3cccc(Cl)c3)n2c(C)c1Br | - | - | 0 | 0 | 0 | - | -
Cc1ccc(S(=O)(=O)N2CCN(c3ncnc4sccc34)CC2)cc1 | 0 | 0 | 0 | 0 | 0 | - | -
Cc1c(C(=O)N(Cc2ccco2)Cc2cccs2)oc2ccccc12 | 0 | 0 | 0 | 28.1 | 0 | 0 | 14.5
Cn1cnnc1SCC(=O)Nc1sc2c(c1C#N)CCCCC2 | 0 | 0 | 0 | 0 | 0 | - | -
Cc1cccc(C)c1OCc1cn(CC(=O)c2ccc(O)cc2)nn1 | - | 0 | 0 | 45 | 0 | 66 | 37
COc1ccc(CCNC(=O)CCNC(=O)N2CC(=O)Nc3ccccc32)cc1OC | 0 | 0 | 0 | 0 | 0 | - | -
CC(=O)c1c(O)cc(=O)oc1-c1ccc(C)cc1 | 0 | 0 | 0 | 0 | 0 | - | -
CCCCCCCCNC(C)C(O)c1ccc(SC(C)C)cc1 (stereo not drawn) | 0 | 0 | 0 | 0 | 0 | - | -
O=S(=O)(O)c1cc(O)c2cc(Nc3ccccc3)ccc2c1 | - | 0 | 0 | 0 | 0 | - | -
O=[N+]([O-])c1ccc(NS(=O)(=O)c2ccc(Cl)c(Cl)c2)cc1 | - | - | 0 | 0 | 0 | - | -
CC(=O)N(c1ccc2oc(=O)sc2c1)S(=O)(=O)c1ccc(C(=O)O)cc1 | 0 | 0 | 0 | 25.3 | 0 | 0 | 81.6
COc1ccc(C(C[N+](=O)[O-])c2c(-c3ccccc3)cc3ccccn23)cc1OC (stereo not drawn) | 0 | 0 | 0 | 0 | 0 | - | -
CSc1nc(O)c(C(c2cccc([N+](=O)[O-])c2)c2c(O)nc(SC)[nH]c2=O)c(=O)[nH]1 | 0 | 0 | 0 | 25.0 | 0 | 0 | 17.8
COc1ccc(S(=O)(=O)NCCCN2CCCC2=O)cc1OC | 0 | 0 | 0 | 0 | 0 | - | -
O=C(Nc1nnc([C@@H]2C[C@H](O)[C@@H](CO)O2)s1)NC(c1ccccc1)c1ccccc1 | - | - | 0 | 0 | 0 | - | -
COc1ccc(CN=C2Nc3ccccc3CS2)cc1 | 0 | 0 | 0 | 36.9 | 0 | 0 | 0
CN(C)CCCN(C(=O)CCc1ccccc1)c1nc2ccc(Cl)cc2s1 | 0 | 0 | 0 | 39 | 0 | 24 | 0
O=C(NCc1cccnc1)/C(=C/c1ccc(-c2cccc(Cl)c2)o1)S(=O)(=O)c1ccccc1 | 0 | 0 | 0 | 48 | 0 | 40 | 39
CCCCOc1[nH]c2nc(-c3ccco3)n(Cc3ccco3)c(=N)c2c1C#N | 0 | 0 | 0 | 48 | 0 | 25 | 47
O=C(O)C(C(=O)/C=C/c1ccco1)=C1SCCS1 | 0 | 0 | 0 | 45 | 0 | 0 | 31
CC1CN(c2ccc([N+](=O)[O-])c(NCCOc3ccccc3)c2)CCN1 (stereo not drawn) | 0 | 0 | 0 | 29 | 0 | 0 | 0
COc1ccc(-c2csc(NC3OC(=O)c4c3ccc(OC)c4OC)n2)cc1OC (stereo not drawn) | 0 | 0 | 0 | 33.6 | 0 | 63.2 | 49.4
O=C(/C=C/c1ccco1)N1CCN(S(=O)(=O)/C=C/c2ccccc2)CC1 | 0 | 0 | 0 | 29 | 0 | 24 | 46
Cn1nnnc1Sc1ncnc2scc(-c3ccc[nH]3)c12 | 0 | 0 | 0 | 42 | 0 | 40 | 37
CCOC(=O)c1c(-c2ccc(C)o2)csc1NC(=O)CN(C)CC(=O)Nc1ccc(C)cc1 | 0 | 0 | 0 | 26 | 0 | 0 | 53
COC(=O)CSc1nc(C)cc(C(F)(F)F)c1C#N | 0 | 0 | 0 | 0 | 0 | - | -
